# The source made the active and inactive calls. The rule behind the calls is not given here.
# Tests used:
# [1] = test system: Staphylococcus aureus; experiment: Antibacterial activity against methicillin-resistant Staphylococcus aureus NRS384 USA300 after 18 to 20 hrs by broth microdilution assay; type: functional
# Summary of the method: (§1)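 Broth microdilution per CLSI. Strains grown aerobically overnight on tryptone soy agar at 37 °C, adjusted to 0.5 McFarland, then diluted in cation-adjusted Mueller-Hinton broth to about 5 × 10^5 CFU/mL. Compounds (10 mg/mL DMSO stocks) serially diluted. Incubated aerobically at 37 °C for 18-20 h. MIC is the lowest concentration with no visible growth.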
# [2] = test system: Staphylococcus aureus; experiment: Antibacterial activity against intracellular methicillin resistant Staphylococcus aureus USA400 infected in mouse J774 cells assessed as intracellular bacterial cells at 2 times MIC concentration incubated for 24 hrs followed by re-plating on TSA plate for 18 to 22 hrs by serial dilution method; type: functional, organism-based
# Summary of the method: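 J774 murine macrophages in DMEM + 10% FBS, 37 °C, 5% CO2, infected with MRSA USA400 at MOI ~10:1 for 1 h. Washed with gentamicin 100 µg/mL to kill extracellular bacteria. […] Cells lysed with 0.1% Triton-X, serially diluted in PBS, plated on TSA for 18-22 h, CFU counted. One-way ANOVA with Dunnett's test.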
# [3] = test system: Streptococcus pneumoniae; experiment: Bactericidal activity against cephalosporin-resistant Streptococcus pneumoniae ATCC 51916 incubated for 18 to 20 hrs followed by replating on tryptic soy agar plate and further incubated for 18 to 24 hrs by CLSI-based broth microdilution assay; type: functional
# Summary of the method: (§2)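 MBC: after the broth microdilution MIC (CAMHB, ~5 × 10^5 CFU/mL, 37 °C, 18-20 h), 4 µL from wells without growth plated onto tryptic soy agar. Plates incubated 37 °C for 18-20 h. MBC is the lowest concentration giving 99.9% reduction in growth.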
# [4] = test system: Streptococcus pneumoniae; experiment: Antibacterial activity against cephalosporin-resistant Streptococcus pneumoniae ATCC 51916 after 18 to 20 hrs by CLSI-based broth microdilution assay; type: functional; summary of the method: as §1
# [5] = test system: Staphylococcus aureus; experiment: Bactericidal activity against methicilline-sensitive Staphylococcus aureus ATCC 6538 incubated for 18 to 20 hrs followed by replating on tryptic soy agar plate and further incubated for 18 to 24 hrs by CLSI-based broth microdilution assay; type: functional; summary of the method: as §2
# [6] = test system: Enterococcus faecalis; experiment: Antibacterial activity against vancomycin-resistant Enterococcus faecalis ATCC 51299 after 18 to 20 hrs by CLSI-based broth microdilution assay; type: functional; summary of the method: as §1
# [7] = test system: Streptococcus pneumoniae; experiment: Bactericidal activity against methicillin-resistant Streptococcus pneumoniae ATCC 700677 incubated for 18 to 20 hrs followed by replating on tryptic soy agar plate and further incubated for 18 to 24 hrs by CLSI-based broth microdilution assay; type: functional; summary of the method: as §2
# [8] = test system: Staphylococcus aureus; experiment: Bactericidal activity against methicillin-resistant Staphylococcus aureus USA400 assessed as reduction in bacterial burden at 5 times MIC after 24 hrs by time kill assay; type: functional, organism-based
# [9] = test system: Staphylococcus aureus; experiment: Bactericidal activity against vancomycin-resistant Staphylococcus aureus 10 incubated for 18 to 20 hrs followed by replating on tryptic soy agar plate and further incubated for 18 to 24 hrs by CLSI-based broth microdilution assay; type: functional; summary of the method: as §2
# [10] = test system: Enterococcus faecalis; experiment: Bactericidal activity against vancomycin-resistant Enterococcus faecalis ATCC 51299 incubated for 18 to 20 hrs followed by replating on tryptic soy agar plate and further incubated for 18 to 24 hrs by CLSI-based broth microdilution assay; type: functional; summary of the method: as §2
# [11] = test system: Staphylococcus aureus; experiment: Bactericidal activity against methicilline-resistant Staphylococcus aureus NRS386 USA700 incubated for 18 to 20 hrs followed by replating on tryptic soy agar plate and further incubated for 18 to 24 hrs by CLSI-based broth microdilution assay; type: functional; summary of the method: as §2
# [12] = test system: Staphylococcus aureus; experiment: Bactericidal activity against vancomycin-resistant Staphylococcus aureus 12 incubated for 18 to 20 hrs followed by replating on tryptic soy agar plate and further incubated for 18 to 24 hrs by CLSI-based broth microdilution assay; type: functional; summary of the method: as §2
# [13] = test system: Enterococcus faecium; experiment: Bactericidal activity against vancomycin-resistant Enterococcus faecium ATCC 700221 incubated for 18 to 20 hrs followed by replating on tryptic soy agar plate and further incubated for 18 to 24 hrs by CLSI-based broth microdilution assay; type: functional; summary of the method: as §2
# [14] = test system: Staphylococcus aureus; experiment: Bactericidal activity against methicilline-resistant Staphylococcus aureus NRS-119 incubated for 18 to 20 hrs followed by replating on tryptic soy agar plate and further incubated for 18 to 24 hrs by CLSI-based broth microdilution assay; type: functional; summary of the method: as §2
# [15] = test system: Staphylococcus aureus; experiment: Antibacterial activity against vancomycin-resistant Staphylococcus aureus 12 after 18 to 20 hrs by CLSI-based broth microdilution assay; type: functional; summary of the method: as §1
# [16] = test system: Staphylococcus aureus; experiment: Bactericidal activity against Staphylococcus aureus ATCC BAA42 incubated for 18 to 20 hrs followed by replating on tryptic soy agar plate and further incubated for 18 to 24 hrs by CLSI-based broth microdilution assay; type: functional; summary of the method: as §2
# [17] = test system: Staphylococcus aureus; experiment: Bactericidal activity against methicilline-sensitive Staphylococcus aureus NRS-107 incubated for 18 to 20 hrs followed by replating on tryptic soy agar plate and further incubated for 18 to 24 hrs by CLSI-based broth microdilution assay; type: functional; summary of the method: as §2
# [18] = test system: Staphylococcus aureus; experiment: Antibacterial activity against vancomycin-resistant Staphylococcus aureus 10 after 18 to 20 hrs by CLSI-based broth microdilution assay; type: functional; summary of the method: as §1
# [19] = test system: Staphylococcus aureus; experiment: Antibacterial activity against Staphylococcus aureus ATCC BAA42 after 18 to 20 hrs by CLSI-based broth microdilution assay; type: functional; summary of the method: as §1
# [20] = test system: Streptococcus pneumoniae; experiment: Antibacterial activity against methicillin-resistant Streptococcus pneumoniae ATCC 700677 after 18 to 20 hrs by CLSI-based broth microdilution assay; type: functional; summary of the method: as §1
# [21] = test system: Staphylococcus aureus; experiment: Antibiofilm activity against methicillin resistant Staphylococcus aureus NRS384 USA300 assessed as disruption of matured biofilm formation at 4 x MIC incubated for 24 hrs by crystal violet staining based spectrophotometric analysis; type: functional, organism-based
# Summary of the method: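 MRSA USA300 overnight culture diluted 1:100 in tryptic soy broth + 1% glucose. Biofilm formed for 24 h at 37 °C. Planktonic cells removed, then compounds added at 256 to 2 µg/mL in TSB for 24 h at 37 °C. Wells washed with PBS, stained with 0.1% crystal violet for 30 min, destained with ethanol, read at OD595. Percent eradication relative to DMSO; unpaired t test.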
# [22] = test system: Staphylococcus aureus; experiment: Bactericidal activity against methicilline-resistant Staphylococcus aureus NRS123 USA400 incubated for 18 to 20 hrs followed by replating on tryptic soy agar plate and further incubated for 18 to 24 hrs by CLSI-based broth microdilution assay; type: functional; summary of the method: as §2
# [23] = test system: Listeria monocytogenes; experiment: Antibacterial activity against Listeria monocytogenes ATCC 19111 after 18 to 20 hrs by CLSI-based broth microdilution assay; type: functional
# [24] = test system: Staphylococcus aureus; experiment: Bactericidal activity against methicilline-resistant Staphylococcus aureus NRS385 USA500 incubated for 18 to 20 hrs followed by replating on tryptic soy agar plate and further incubated for 18 to 24 hrs by CLSI-based broth microdilution assay; type: functional; summary of the method: as §2
# [25] = test system: Enterococcus faecium; experiment: Antibacterial activity against vancomycin-resistant Enterococcus faecium ATCC 700221 after 18 to 20 hrs by CLSI-based broth microdilution assay; type: functional; summary of the method: as §1
# [26] = test system: Staphylococcus aureus; experiment: Bactericidal activity against methicilline-resistant Staphylococcus aureus NRS384 USA300 incubated for 18 to 20 hrs followed by replating on tryptic soy agar plate and further incubated for 18 to 24 hrs by CLSI-based broth microdilution assay; type: functional; summary of the method: as §2
# [27] = test system: Staphylococcus aureus; experiment: Antibacterial activity against methicilline-resistant Staphylococcus aureus NRS384 USA300 after 18 to 20 hrs by CLSI-based broth microdilution assay; type: functional; summary of the method: as §1
# [28] = test system: Staphylococcus aureus; experiment: Antibacterial activity against methicilline-resistant Staphylococcus aureus NRS385 USA500 after 18 to 20 hrs by CLSI-based broth microdilution assay; type: functional; summary of the method: as §1
# [29] = test system: Staphylococcus aureus; experiment: Antibacterial activity against methicilline-sensitive Staphylococcus aureus NRS-107 after 18 to 20 hrs by CLSI-based broth microdilution assay; type: functional; summary of the method: as §1
# [30] = test system: Staphylococcus aureus; experiment: Antibacterial activity against methicilline-resistant Staphylococcus aureus NRS-119 after 18 to 20 hrs by CLSI-based broth microdilution assay; type: functional; summary of the method: as §1
# [31] = test system: Staphylococcus aureus; experiment: Antibacterial activity against methicilline-resistant Staphylococcus aureus NRS123 USA400 after 18 to 20 hrs by CLSI-based broth microdilution assay; type: functional; summary of the method: as §1
# [32] = test system: Staphylococcus epidermidis; experiment: Antibacterial activity against methicillin-resistant Staphylococcus epidermidis NRS101 after 18 to 20 hrs by CLSI-based broth microdilution assay; type: functional; summary of the method: as §1
# [33] = test system: Staphylococcus aureus; experiment: Antibacterial activity against methicilline-sensitive Staphylococcus aureus ATCC 6538 after 18 to 20 hrs by CLSI-based broth microdilution assay; type: functional; summary of the method: as §1
# [34] = test system: Staphylococcus epidermidis; experiment: Bactericidal activity against methicillin-resistant Staphylococcus epidermidis NRS101 incubated for 18 to 20 hrs followed by replating on tryptic soy agar plate and further incubated for 18 to 24 hrs by CLSI-based broth microdilution assay; type: functional
# [35] = test system: Staphylococcus aureus; experiment: Antibacterial activity against methicilline-resistant Staphylococcus aureus NRS386 USA700 after 18 to 20 hrs by CLSI-based broth microdilution assay; type: functional; summary of the method: as §1
# [36] = test system: Listeria monocytogenes; experiment: Bactericidal activity against Listeria monocytogenes ATCC 19111 incubated for 18 to 20 hrs followed by replating on tryptic soy agar plate and further incubated for 18 to 24 hrs by CLSI-based broth microdilution assay; type: functional
compound,measurement,setting,value
C/C(=N\NC(=N)N)c1sc(-c2ccc(N3CCCCC3C)cc2)nc1C (configuration not stated),MIC,[1],8 µg/mL
CN[C@H](CC(C)C)C(=O)N[C@H]1C(=O)N[C@@H](CC(N)=O)C(=O)N[C@H]2C(=O)N[C@H]3C(=O)N[C@H](C(=O)N[C@H](C(=O)O)c4cc(O)cc(O)c4-c4cc3ccc4O)[C@H](O)c3ccc(c(Cl)c3)Oc3cc2cc(c3O[C@@H]2O[C@H](CO)[C@@H](O)[C@H](O)[C@H]2O[C@H]2C[C@](C)(N)[C@H](O)[C@H](C)O2)Oc2ccc(cc2Cl)[C@H]1O [VANCOMYCIN],inhibition,[2],inactive
same,MBC,[3],1 µg/mL
same,MIC,[4],0.5 µg/mL
same,MBC,[5],1 µg/mL
same,MIC,[6],32 µg/mL
same,MBC,[7],1 µg/mL
same,inhibition,[8],Active
same,MBC,[9],> 64 µg/mL
same,MBC,[10],64 µg/mL
same,MBC,[11],1 µg/mL
same,MBC,[12],> 64 µg/mL
same,MBC,[13],> 64 µg/mL
same,MBC,[14],1 µg/mL
same,MIC,[15],> 64 µg/mL
same,MBC,[16],≤ 0.5 µg/mL
same,MBC,[17],1 µg/mL
same,MIC,[18],> 64 µg/mL
same,MIC,[19],≤ 0.5 µg/mL
same,MIC,[20],1 µg/mL
same,inhibition,[21],inactive
same,MBC,[22],1 µg/mL
same,MIC,[23],0.5 µg/mL
same,MBC,[24],1 µg/mL
same,MIC,[25],> 64 µg/mL
same,MBC,[26],1 µg/mL
CC(=O)NC[C@H]1CN(c2ccc(N3CCOCC3)c(F)c2)C(=O)O1 [LINEZOLID],MIC,[27],1 µg/mL
same,MBC,[3],32 µg/mL
same,MBC,[5],16 µg/mL
same,MIC,[28],1 µg/mL
same,MBC,[7],16 µg/mL
same,MBC,[9],> 64 µg/mL
same,MBC,[10],16 µg/mL
same,MBC,[11],16 µg/mL
same,MBC,[12],64 µg/mL
same,MBC,[13],16 µg/mL
same,MIC,[29],1 µg/mL
same,MBC,[14],> 64 µg/mL
same,MIC,[15],1 µg/mL
same,MBC,[16],16 µg/mL
same,MBC,[17],64 µg/mL
same,MIC,[30],64 µg/mL
same,MIC,[31],1 µg/mL
same,MIC,[18],1 µg/mL
same,MIC,[1],1 µg/mL
same,MIC,[19],1 µg/mL
same,MIC,[32],0.5 µg/mL
same,MIC,[33],1 µg/mL
same,MBC,[34],8 µg/mL
same,MIC,[35],1 µg/mL
same,MBC,[22],64 µg/mL
same,MIC,[23],≤ 0.5 µg/mL
same,MBC,[36],32 µg/mL
same,MBC,[24],32 µg/mL
same,MIC,[25],1 µg/mL
same,MBC,[26],32 µg/mL
C/C(=N\NC(=N)N)c1sc(-c2ccc(N3CCCCCC3)cc2)nc1C,MIC,[1],> 128 µg/mL
C/C(=N\NC(=N)N)c1sc(-c2ccc(N3CCSCC3)cc2)nc1C,MIC,[1],32 µg/mL
C/C(=N\NC(=N)N)c1sc(-c2ccc(N3CCCCCCC3)cc2)nc1C,MIC,[1],128 µg/mL
C/C(=N\NC(=N)N)c1sc(-c2ccc(-n3ccnc3)cc2)nc1C,MIC,[1],16 µg/mL
C/C(=N\NC(=N)N)c1sc(-c2ccc(N3CC(O)C3)cc2)nc1C,MIC,[1],64 µg/mL
C/C(=N\NC(=N)N)c1sc(-c2ccc(N3CCN(C)CC3)cc2)nc1C,MIC,[1],64 µg/mL
